This is an account of results in ChEMBL document CHEMBL1140717, “Acridine-based agents with topoisomerase II activity inhibit pancreatic cancer cell proliferation and induce apoptosis” (J Med Chem, 2008).

The IC50 is the point on the concentration scale where inhibition reaches its midpoint. A lower IC50 goes with greater potency in that assay.

Each structure is given as a SMILES string.

The subject of assay [1] is MIA PaCa-2. As to the kind of experiment: Growth inhibition of human MiaPaCa2 cells after 72 hrs by MTT assay. The assay is classed as functional, cell-based. As to conditions: MIA PaCa-2, 72 h. The gist of the method:
(§1)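 Cells maintained in DMEM with 10% fetal calf serum plus L-glutamine, then exposed over 72 h to a range of compound concentrations. Viability read by MTT; percent growth inhibition determined and IC50 estimated from the MTT data.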

A short description of assay [2]: Growth inhibition of human SU86.86 cells after 72 hrs by MTT assay. As to conditions: SU.86.86, 72 h. The assay is classed as functional, cell-based. The gist of the method:
as §1
Background: Formazan colour is commonly taken as a measure of viable cells.

Assay [3] relates to BXPC-3. As to the kind of experiment: Growth inhibition of human BXPC3 cells after 72 hrs by MTT assay. The assay is classed as functional, cell-based. As to conditions: BXPC-3, 72 h. Summed up: as §1
Assay [4] has as its system MIA PaCa-2. The assay is described as follows: Cell cycle arrest in human MiaPaCa2 cells assessed as accumulation at G1 phase at 15 uM after 36 hrs. The assay is classed as functional. The gist of the method: (§2)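 Cells grown in DMEM with 10% fetal calf serum and L-glutamine, then exposed to diluent or compound at 15 µM final for 36 h. Fixed in 50% ethanol, rehydrated, RNase-treated and stained with 50 µg/mL propidium iodide in 0.1% sodium citrate. Flow cytometry (≥20 000 events per sample) gave the percentage of cells in G1, S and G2/M.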

For assay [5], the system named is MIA PaCa-2. The assay is described as follows: Cell cycle arrest in human MiaPaCa2 cells assessed as accumulation at S phase at 15 uM after 36 hrs. The class given is functional. Summed up:
as §2

Assay [6] has as its system MIA PaCa-2. The assay is described as follows: Cell cycle arrest in human MiaPaCa2 cells assessed as accumulation at G2/M phase at 15 uM after 36 hrs. The assay is classed as functional. Summed up:
as §2

Assay [7] in a line: Cell cycle arrest in human SU86.86 cells assessed as accumulation at G1 phase at 15 uM after 36 hrs. The class given is functional, cell-based. As to conditions: SU.86.86. Summed up: as §2
Assay [8] in a line: Cell cycle arrest in human SU86.86 cells assessed as accumulation at S phase at 15 uM after 36 hrs. As to conditions: SU.86.86. The assay is classed as functional, cell-based. The gist of the method: as §2
Assay [9] is described as follows: Cell cycle arrest in human SU86.86 cells assessed as accumulation at G2/M phase at 15 uM after 36 hrs. The class given is functional, cell-based. As to conditions: SU.86.86. The gist of the method: as §2
In assay [10] the test system is BXPC-3. As to the kind of experiment: Cell cycle arrest in human BXPC3 cells assessed as accumulation at G1 phase at 15 uM after 36 hrs. The class given is functional. The gist of the method:
as §2

For assay [11], the system named is BXPC-3. The assay is described as follows: Cell cycle arrest in human BXPC3 cells assessed as accumulation at S phase at 15 uM after 36 hrs. The assay is classed as functional. The gist of the method:
as §2

The subject of assay [12] is BXPC-3. The assay is described as follows: Cell cycle arrest in human BXPC3 cells assessed as accumulation at G2/M phase at 15 uM after 36 hrs. The class given is functional. The gist of the method: as §2
Assay [13] relates to MIA PaCa-2. As to the kind of experiment: Induction of apoptosis in human MiaPaCa2 cells at 15 uM after 48 hrs. The assay is classed as functional.
Assay [14] deals with SU.86.86. The assay is described as follows: Induction of apoptosis in human SU86.86 cells at 15 uM after 48 hrs. The assay is classed as functional.
The test system of assay [15] is BXPC-3. The assay is described as follows: Induction of apoptosis in human BXPC3 cells at 15 uM after 48 hrs. The assay is classed as functional. Summed up: (§3)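 BXPC-3 cells exposed to diluent or compound for 48 h, then collected and nuclei stained with Hoechst. Three hundred nuclei per field scored as apoptotic when the nucleus was fragmented into multiple discrete fragments; result expressed as percentage of cells in apoptosis.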

Assay [16] has as its system MIA PaCa-2. As to the kind of experiment: Induction of apoptosis in human MiaPaCa2 cells at 25 uM after 48 hrs. The assay is classed as functional.
Assay [17] has as its system SU.86.86. As to the kind of experiment: Induction of apoptosis in human SU86.86 cells at 25 uM after 48 hrs. The assay is classed as functional.
For assay [18], the system named is BXPC-3. As to the kind of experiment: Induction of apoptosis in human BXPC3 cells at 25 uM after 48 hrs. The assay is classed as functional. Summed up: as §3
Assay [19] concerns MIA PaCa-2. The assay is described as follows: Induction of apoptosis in human MiaPaCa2 cells at 50 uM after 48 hrs. The assay is classed as functional.
Assay [20] relates to SU.86.86. As to the kind of experiment: Induction of apoptosis in human SU86.86 cells 50 uM after 48 hrs. The assay is classed as functional.
Assay [21] deals with BXPC-3. As to the kind of experiment: Induction of apoptosis in human BXPC3 cells 50 uM after 48 hrs. The class given is functional. The gist of the method:
as §3

`CN1CCN(C(=O)c2ccc3c(NCCc4c[nH]c5ccccc45)c4ccccc4nc3c2)CC1`: the half-inhibitory concentration (IC50) with MIA PaCa-2 [1] amounted to 6 µM; in assay [2], 8 µM; with BXPC-3 [3] it was 12 µM. For the same compound, the Activity with MIA PaCa-2 [4] came to 29%; with MIA PaCa-2 [5], 51%; in the assay with MIA PaCa-2 [6] it was 20%; in assay [7], 50%; in assay [8], 26%; in assay [9] it was 24%. For the same compound, the Activity is reported as 81% in the assay on BXPC-3 [10]; 12% with BXPC-3 [11]; 7% with BXPC-3 [12]; 20% in the assay with MIA PaCa-2 [13]; 34% with SU.86.86 [14]; 44% with BXPC-3 [15].

Turning to `CCN(CC)C(=O)c1ccc2c(NCCc3c[nH]c4ccccc34)c3ccccc3nc2c1`, the IC50 in the assay on MIA PaCa-2 [1] came out at 11 µM; in assay [2], 10 µM; in the assay with BXPC-3 [3] it was 14 µM. Besides, the Activity in the assay with MIA PaCa-2 [4] was 32%; in the assay on MIA PaCa-2 [5], 50%; in the assay on MIA PaCa-2 [6], 18%; in assay [7], 60%; in [9], 16%; with BXPC-3 [10] it was 76%. The Activity stood at 20% in the assay on BXPC-3 [11]; 4% in the assay with BXPC-3 [12]; 42% in the assay with MIA PaCa-2 [13]; 17% in the assay on SU.86.86 [14]; 40% in the assay with BXPC-3 [15].

Regarding `CN1CCN(C(=O)c2ccc3c(NC4CCN(Cc5ccccc5)CC4)c4ccccc4nc3c2)CC1`, the IC50 with MIA PaCa-2 [1] turned out to be 1 µM; in assay [2], 6 µM; in the assay with BXPC-3 [3], 7 µM. The Activity was found to be 28% in the assay with MIA PaCa-2 [4]; 52% in the assay with MIA PaCa-2 [5]; 20% in the assay on MIA PaCa-2 [6]; 53% in assay [7]; 29% in [8]; 18% in assay [9]. The Activity is 77% with BXPC-3 [10]; 16% in the assay with BXPC-3 [11]; 7% in the assay with BXPC-3 [12]; 36% with MIA PaCa-2 [16]; 30% in the assay with SU.86.86 [17]; 52% in the assay with BXPC-3 [18].

Take `CN1CCN(C(=O)c2cccc3c(NCCc4c[nH]c5ccccc45)c4ccccc4nc23)CC1`: the IC50 in the assay on MIA PaCa-2 [1] is 4 µM; in assay [2], 10 µM. Also, the Activity with MIA PaCa-2 [4] worked out at 32%; in the assay on MIA PaCa-2 [5], 47%; in the assay on MIA PaCa-2 [6], 21%; in assay [7], 56%; in [8], 27%; in assay [9], 17%. Besides, the Activity in the assay on BXPC-3 [10] was determined as 83%; in the assay with BXPC-3 [11], 10%; in the assay on BXPC-3 [12] it was 7%; in the assay with MIA PaCa-2 [19], 29%; in the assay on SU.86.86 [20], 23%; in the assay with BXPC-3 [21], 32%.
